Assay results reported in the M2OR odorant receptor database.

Target: T1, OR2W1 (Homo sapiens) (UniProt Q9Y3N9)
T1 sequence (whole entry): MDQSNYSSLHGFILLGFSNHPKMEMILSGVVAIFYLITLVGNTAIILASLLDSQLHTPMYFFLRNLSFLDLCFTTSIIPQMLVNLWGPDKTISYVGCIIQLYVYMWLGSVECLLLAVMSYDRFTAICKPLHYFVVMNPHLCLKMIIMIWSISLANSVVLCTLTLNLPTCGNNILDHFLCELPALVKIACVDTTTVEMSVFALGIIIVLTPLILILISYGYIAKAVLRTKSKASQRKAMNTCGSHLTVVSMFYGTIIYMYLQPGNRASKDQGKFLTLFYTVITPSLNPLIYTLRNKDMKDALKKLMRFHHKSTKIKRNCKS
Settings: stereoisomer not certain
How it was run: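 Each receptor–molecule pair is labelled responsive or non-responsive (inactive) according to whether the original authors judged the measured signal statistically different from baseline. The data were taken from the main text and supplementary material of published papers and checked for typos and inconsistencies. Assay methods differed by source, with transient luciferase assays in mammalian cell lines being common.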
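Also: active if original authors judged signal statistically different from baseline.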

How did the “odorant receptor agonist call” value turn out when CCCCCCCCO was run?
Its value is “active”.

Which “odorant receptor agonist call” value does the source give for OCC=Cc1ccccc1 here?
Its value is “active”.

With CCCCC(=O)C(C)=O as the compound, how does the “odorant receptor agonist call” value read?
The value was “inactive”.

CCC(C)COC(C)=O (centres undefined) was tested. Which “odorant receptor agonist call” value did it give?
Its value is “inactive”.

Which “odorant receptor agonist call” value does the source give for CC1=CCC2CC1C2(C)C (centres undefined) here?
The value was “inactive”.

How did the “odorant receptor agonist call” value turn out when C=C(C)C1CC=C(C)CC1 (centres undefined) was run?
Its value is “active”.

How did the “odorant receptor agonist call” value turn out when CCc1ccc(O)cc1 was run?
Its value is “active”.

How did the “odorant receptor agonist call” value turn out when CC(=O)O was run?
Its value is “inactive”.

How did the “odorant receptor agonist call” value turn out when CCCCCC(C)O (centres undefined) was run?
Its value is “active”.

For O=c1ccc2ccccc2o1, which “odorant receptor agonist call” value is on record?
Its value is “active”.

CCC(C)CO (centres undefined) was tested. Which “odorant receptor agonist call” value did it give?
The value was “active”.

How did the “odorant receptor agonist call” value turn out when CCCC(=O)OC was run?
The value was “active”.

With CCCCC=CC=CC=O as the compound, how does the “odorant receptor agonist call” value read?
Its value is “active”.

For CCCSSSC, which “odorant receptor agonist call” value is on record?
Its value is “active”.

How did the “odorant receptor agonist call” value turn out when CCCCCCCC(=O)OCC was run?
Its value is “active”.

Which “odorant receptor agonist call” value does the source give for CCC=CCCC=CCO here?
The value was “active”.

CCOC(=O)c1ccccc1 was tested. Which “odorant receptor agonist call” value did it give?
Its value is “active”.

How did the “odorant receptor agonist call” value turn out when CC(C)CC=O was run?
The value was “inactive”.

Which “odorant receptor agonist call” value does the source give for CCCCCC1=C(C)CCC1=O here?
Its value is “active”.

How did the “odorant receptor agonist call” value turn out when CCC(=O)O was run?
Its value is “inactive”.

How did the “odorant receptor agonist call” value turn out when CCCC(S)CCO (centres undefined) was run?
Its value is “active”.

For OCCCc1ccccc1, which “odorant receptor agonist call” value is on record?
The value was “active”.

CCCCCCCCCC(=O)OCC was tested. Which “odorant receptor agonist call” value did it give?
Its value is “active”.

OCCc1ccccc1 was tested. Which “odorant receptor agonist call” value did it give?
The value was “active”.

For CCCCCCCC1CCC(=O)O1 (centres undefined), which “odorant receptor agonist call” value is on record?
The value was “active”.

How did the “odorant receptor agonist call” value turn out when CCCSSCCC was run?
Its value is “active”.

How did the “odorant receptor agonist call” value turn out when CC(=O)OCCc1ccccc1 was run?
The value was “active”.

With C=C1CCC2CC1C2(C)C (centres undefined) as the compound, how does the “odorant receptor agonist call” value read?
Its value is “inactive”.

With CC(C)=CCCC(C)=CCO as the compound, how does the “odorant receptor agonist call” value read?
The value was “inactive”.
